The test system of one assay is Aspergillus niger. Nature of the assay: Antifungal activity against Aspergillus niger. It is filed as functional. Put shortly:
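Disk diffusion assay measuring growth inhibition of Aspergillus niger, run by an earlier published method. The zone of inhibition is reported as an area rather than a diameter.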

The test system of a further assay is A2780. Nature of the assay: Cytotoxicity against human A2780 cells after 72 hrs by MTS method. It is filed as functional, cell-based. The note with it: A2780, 72 h. Put shortly:
(§1)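 Cells grown in McCoy's 5A with 10% heat-inactivated fetal bovine serum and seeded 24 h before dosing. Serially diluted compound was added, then incubated 72 h at 37 °C. MTS with phenazine methosulfate was added for 3 h more, and absorbance at 492 nm gave survival relative to untreated controls. IC50 was taken from six-point curves (5-fold dilutions), each point in duplicate.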
For orientation: Formazan colour is commonly taken as a measure of viable cells.

A further assay has as its system HCT-116. Nature of the assay: Cytotoxicity against human HCT116 cells after 72 hrs by MTS method. It is filed as functional, cell-based. The following applies: HCT-116, 72 h. The gist of the method: as §1
The test system of the next assay is LX-1. Nature of the assay: Cytotoxicity against human LX1 cells after 72 hrs by MTS method. In kind it is functional, cell-based. The note with it: LX-1, 72 h. Put shortly:
as §1

The next assay deals with KB. Nature of the assay: Cytotoxicity against human KB cells after 72 hrs by MTS method. In kind it is functional, cell-based.

A word on the IC50: it is the concentration needed to halve the response being measured. A word on the EC50: it is the concentration giving half of the maximal effect. Low values mean an effect from little substance, high ones a need for much substance.

SMILES strings stand for the structures. Converted amounts (≈) assume the structure as drawn.

Regarding `C[C@@H]1[C@H](O)[C@@H](C)/C=C/C=C/C=C/C=C/C=C/C=C/C=C/[C@H](O[C@@H]2O[C@H](C)[C@@H](O)[C@H](N)[C@@H]2O)C[C@@H]2O[C@](O)(C[C@@H](O)C[C@@H](O)[C@H](O)CC[C@@H](O)C[C@@H](O)CC(=O)O[C@H]1C)C[C@H](O)[C@H]2C(=O)O` [AMPHOTERICIN B], the “inhibition zone (IZ)” value in the assay on Aspergillus niger stood at 254 mm2.
Regarding `CC[C@@]1(O)C(=O)OCc2c1cc1n(c2=O)Cc2cc3ccccc3nc2-1` [CAMPTOTHECIN], the results for the half-inhibitory concentration (IC50) in the assay on A2780, in the assay with HCT-116 and in the assay with LX-1 were 4 nM, 9 nM and 120 nM, respectively.
Consider `C=C/C(C)=C/C[C@]1(C)[C@H](C)C[C@H](O)[C@]23C(=C[C@@H](OC(=O)C(C)C)C[C@@H]12)[C@@H](OC(C)=O)O[C@H]3OC(C)=O` [CASEARVESTRIN A], for which the half-inhibitory concentration (IC50) in the assay on A2780 was 820 nM; in the assay with HCT-116, 710 nM; in the assay on LX-1 it was 540 nM. In the assay with Aspergillus niger, the “inhibition zone (IZ)” value is reported as 348 mm2. The compound also returned a concentration giving a half-maximal response (EC50) with KB of 1.4 µg/mL (≈ 2.77 µM).
For `C=C/C(C)=C/C[C@]1(C)[C@H](C)C[C@H](O)[C@]23C(=C[C@@H](OC(=O)C(C)CC)C[C@@H]12)[C@@H](OC(C)=O)O[C@H]3OC(C)=O` (some centres undefined) [CASEARVESTRIN B], the IC50 in the assay with A2780 stood at 320 nM; in the assay with HCT-116, 250 nM; in the assay with LX-1 it was 200 nM. Further, in the assay on Aspergillus niger, the “inhibition zone (IZ)” value is 296 mm2. Further, in the assay on KB, the EC50 is 1.4 µg/mL (≈ 2.7 µM).
The matching figures for `C=C/C(C)=C/C[C@]1(C)[C@H](C)C[C@H](O)[C@]23C(=C[C@@H](OC(=O)CCCCC)C[C@@H]12)[C@@H](OC(C)=O)O[C@H]3OC(C)=O` [CASEARVESTRIN C]: 420 nM, 260 nM, 290 nM, 177 mm2 and 0.34 µg/mL (≈ 0.638 µM).

Source of the values: ChEMBL document CHEMBL1159312, “Novel bioactive clerodane diterpenoids from the leaves and twigs of Casearia sylvestris” (J Nat Prod, 2002).
